We go through 27 compounds from ChEMBL document CHEMBL1165904, “Design, synthesis and 3D-QSAR of beta-carboline derivatives as potent antitumor agents” (Eur J Med Chem, 2010).

Holding throughout (type): functional, cell-based
The subject of experiment [1] is BGC-823. Description: Cytotoxicity against human BGC823 cells by MTT assay. Summed up: (§1)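 Tumour cells cultured in RPMI-1640 with 10% (v/v) fetal calf serum plus penicillin and streptomycin, at 37 °C, humidified 5% CO2. Compounds from DMSO stocks; final DMSO in medium 2% (v/v) or lower. Assay in 96-well microtitre cultures with MTT staining. IC50 taken as concentration causing 50% growth inhibition relative to untreated cells.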
Background: Tetrazolium dyes change colour on reduction, which living cells bring about.

Experiment [2] relates to MCF7. Briefly: Cytotoxicity against human MCF7 cells by MTT assay. An outline of the steps: as §1
Experiment [3] relates to HepG2. Description: Cytotoxicity against human HepG2 cells by MTT assay. Conditions: for pIC50: read-out: IC50; for IC50: read-out: pIC50 (converted). An outline of the steps: as §1
Experiment [4] relates to Bel-7402. Description: Cytotoxicity against human Bel7402 cells by MTT assay. An outline of the steps:
as §1

For experiment [5], the system named is HeLa. Briefly: Cytotoxicity against human HeLa cells by MTT assay. Summed up:
as §1

pIC50: −log10 of the molar value.

With `CCOC(=O)c1cc2c3ccccc3n(Cc3ccc(F)cc3)c2cn1`, the pIC50 in experiment [1], in experiment [2], in experiment [3], in experiment [4] and in experiment [5] was < 3.70 throughout.

With `O=C(NCCO)c1cc2c3ccccc3n(Cc3ccc(F)cc3)c2cn1`, the pIC50 in experiment [1], in experiment [2], in experiment [3], in experiment [4] and in experiment [5] was < 3.70 throughout.

Turning to `COc1ccc2c(c1)[nH]c1c(C)[n+](Cc3ccccc3)ccc12`, the pIC50 (as a rule, −log10 of the IC50, conventionally taken in molar units) in experiment [1] was 4.17; in experiment [2], 4.12; in experiment [3], 4.26; in experiment [4] it was 4.19; in experiment [5], 4.11. For the same compound, in experiment [3], the IC50 was 55 µM.

With `CCCCn1c2ccccc2c2cc(CO)nc(C)c21`, the pIC50 in experiment [1] was 3.90; in experiment [2], 3.97; in experiment [3] it was 3.89; in experiment [4], 3.91; in experiment [5], 4.00. In addition, the IC50 in experiment [3] was 129 µM.

For `CCCCn1c2ccccc2c2cc(C=O)nc(C)c21`, the pIC50 in experiment [1] was < 3.70; in experiment [2], 3.81; in experiment [3], 3.84; in experiment [4] it was 3.91; in experiment [5] it was 3.77. Also, the IC50 in experiment [3] is 145 µM.

As for `CCCCn1c2ccccc2c2cc(C(=O)NCCO)nc(-c3cc(OC)c(OC)c(OC)c3)c21`, the results for the pIC50 in experiment [2], in experiment [4] and in experiment [5] were 3.98, < 3.70 and < 3.70, respectively.

Regarding `CCCC[n+]1ccc2c(c1)[nH]c1ccccc12`, the negative-log IC50 (pIC50) in experiment [1] is 3.49; in experiment [2] it was 3.47; in experiment [3] it was 4.03; in experiment [4], 3.52; in experiment [5], 3.89. Further, in experiment [3], the IC50 is 93.3 µM.

Turning to `c1ccc(C[n+]2ccc3c(c2)[nH]c2ccccc23)cc1`, the pIC50 in experiment [1] is 4.04; in experiment [2], 4.04; in experiment [3], 4.11; in experiment [4], 4.19; in experiment [5], 4.07. Further, the IC50 in experiment [3] is 77.6 µM.

Turning to `Cc1c2[nH]c3ccccc3c2cc[n+]1CCCc1ccccc1`, the pIC50 was 5.46 in experiment [1]; 4.62 in experiment [2]; 4.48 in experiment [3]; 4.69 in experiment [4]; 4.30 in experiment [5]. Also, in experiment [3], the IC50 was 33.1 µM.

As to `c1ccc(CCC[n+]2ccc3c(c2)[nH]c2ccccc23)cc1`, the pIC50 is 5.15 in experiment [1]; 5.24 in experiment [2]; 4.35 in experiment [3]; 4.61 in experiment [4]; 4.35 in experiment [5]. For the same compound, the IC50 in experiment [3] was 44.7 µM.

For the compound `CCn1c2cc(O)ccc2c2ccnc(C)c21`, the pIC50 is 3.80 in experiment [1]; 3.97 in experiment [2]; 3.87 in experiment [3]; 3.78 in experiment [4]; 4.15 in experiment [5]. For the same compound, the IC50 in experiment [3] was 135 µM.

As for `Cc1c2[nH]c3ccccc3c2cc[n+]1Cc1ccccc1`, the pIC50 in experiment [1] was 4.11; in experiment [2], 4.05; in experiment [3] it was 4.16; in experiment [4], 4.13; in experiment [5], 4.16. The IC50 in experiment [3] was 69.2 µM.

Consider `O=C(NCCO)c1cc2c3ccccc3n(CCCc3ccccc3)c2cn1`, for which the pIC50 in experiment [1], in experiment [2], in experiment [3], in experiment [4] and in experiment [5] was < 3.70 each time.

For `OCc1cc2c3ccccc3n(Cc3ccc(F)cc3)c2cn1`, the pIC50 in experiment [1], in experiment [2], in experiment [3], in experiment [4] and in experiment [5] was < 3.70 in each case.

For the compound `CCCCn1c2ccccc2c2cc(C(=O)NCCN)ncc21`, the pIC50 in experiment [1] was 4.27; in experiment [2], 4.73; in experiment [3], 4.08; in experiment [4], 3.94; in experiment [5], 4.57. In addition, in experiment [3], the IC50 is 83.2 µM.

Turning to `CCOC(=O)c1cc2c([nH]c3ccccc32)c(-c2cc(OC)c(OC)c(OC)c2)n1`, the pIC50 was < 3.70 in experiment [1]; 3.91 in experiment [2]; 3.78 in experiment [3]; < 3.70 in experiment [4]; < 3.70 in experiment [5]. Further, the IC50 in experiment [3] is 166 µM.

Turning to `CCCCn1c2ccccc2c2cc(C(=O)NCCCCCCN)ncc21`, the negative logarithm of the IC50 (pIC50) in experiment [1] is 3.96; in experiment [2] it was 4.37; in experiment [3], 4.02; in experiment [4], 4.23; in experiment [5], 4.28. Moreover, in experiment [3], the IC50 is 95.5 µM.

Regarding `CCCCn1c2ccccc2c2cc(C(=O)NCCO)nc(C)c21`, the pIC50 in experiment [1] was 4.35; in experiment [2] it was 4.01; in experiment [3], 3.85; in experiment [4], 4.04; in experiment [5] it was 4.09. The IC50 in experiment [3] is 141 µM.

As to `CCCCn1c2ccccc2c2cc(C(=O)NCCN)nc(C)c21`, the pIC50 is 4.76 in experiment [1]; 5.12 in experiment [2]; 4.66 in experiment [3]; 4.25 in experiment [4]; 4.88 in experiment [5]. Also, the IC50 in experiment [3] was 21.9 µM.

For `O=C(NCCO)c1cc2c3ccccc3n(Cc3ccccc3)c2cn1`, the pIC50 in experiment [1], in experiment [2], in experiment [3], in experiment [4] and in experiment [5] was < 3.70 throughout.

In the case of `NCCCCCCNC(=O)c1cc2c3ccccc3n(Cc3ccccc3)c2cn1`, the pIC50 in experiment [1] is 4.46; in experiment [2], 4.27; in experiment [3], 4.23; in experiment [4], 4.25; in experiment [5] it was 4.62. The IC50 in experiment [3] was 58.9 µM.

In the case of `CCCCn1c2ccccc2c2cc(C(=O)OCC)nc(-c3cc(OC)c(OC)c(OC)c3)c21`, the pIC50 in experiment [2], in experiment [3], in experiment [4] and in experiment [5] was < 3.70 throughout.

`CCCCn1c2ccccc2c2cc(C(=O)O)nc(-c3cc(OC)c(OC)c(OC)c3)c21`: the pIC50 in experiment [1] was 4.44; in experiment [2], 3.94; in experiment [3] it was 3.68; in experiment [4] it was 3.73; in experiment [5], 3.78. Moreover, the IC50 in experiment [3] was 209 µM.

Regarding `O=Cc1cc2c3ccccc3n(Cc3ccc(F)cc3)c2cn1`, the pIC50 in experiment [1], in experiment [2], in experiment [3], in experiment [4] and in experiment [5] was < 3.70 throughout.

Turning to `NCCNC(=O)c1cc2c3ccccc3n(Cc3ccccc3)c2cn1`, the pIC50 was 4.92 in experiment [1]; 4.29 in experiment [2]; 3.98 in experiment [3]; 4.29 in experiment [4]; 4.37 in experiment [5]. In addition, the IC50 in experiment [3] is 105 µM.

In the case of `CCOC(=O)c1cc2c([nH]c3ccccc32)c(C)[n+]1Cc1ccccc1`, the negative logarithm of the IC50 (pIC50) was 4.26 in experiment [1]; 4.35 in experiment [2]; 4.28 in experiment [3]; 4.25 in experiment [4]; 4.00 in experiment [5]. In addition, in experiment [3], the IC50 was 52.5 µM.

For `Cc1nc(C(=O)NCCN)cc2c3ccccc3n(Cc3ccccc3)c12`, the negative-log IC50 (pIC50) in experiment [1] is 4.69; in experiment [2], 5.33; in experiment [3] it was 4.46; in experiment [4], 4.27; in experiment [5], 4.96. In experiment [3], the IC50 is 34.7 µM.
